Results gathered from unrelated publications.
Medium: plasma

`COc1nc(-c2cc(C)c(N[C@@H](C)c3cc(F)cc(F)c3)nn2)ccc1-n1cnc(C)c1` has an MRT(0-t) of 3.28 h (male Sprague-Dawley rat; intravenous, 1 mg/kg, single dose).
`O=C(Nc1cc(F)c(F)c(F)c1)c1ccc(F)c(S(=O)(=O)NCc2cccc(B(O)O)c2)c1` has an MRT(0-t) of 0.73 h (male Sprague-Dawley rat; intravenous, 2 mg/kg).
The MRT of `Cc1nc(Nc2ncc(C(=O)Nc3c(C)cccc3Cl)s2)cc(N2CCN(CCO)CC2)n1` is reported as 3.78 h (female Sprague-Dawley rat; intravenous, 5 mg/kg).
`CCOC(=O)[C@@]12C[C@@H]1[C@@H](n1ccc3c(NC)nc(C#Cc4ccc(Cl)s4)nc31)[C@H](O)[C@@H]2O` gave an MRT(0-t) of 2.44 h (male Sprague-Dawley rat; oral, 3 mg/kg).
`CCc1cc(C(=O)NC)c2nccc(N3CCc4c(cc(Cn5ccnc5)cc4-c4cn(C)nc4C(F)(F)F)C3=O)c2c1` gave an MRT(0-inf) of 3.8 h (male Sprague-Dawley rat; oral, 100 mg/kg, single dose).
For `N#Cc1ccc(Nc2nc(N)cc(Oc3c(F)cc(-c4ccc(C#N)cc4)cc3F)n2)cc1`, the MRT(0-inf) was 6.48 h (Sprague-Dawley rat; oral, 5 mg/kg).
With `CNCc1cc(-c2ccccc2F)n(S(=O)(=O)c2cccnc2)c1` the MRT(0-inf) was 2.47 h (Sprague-Dawley rat; oral, 10 mg/kg).
`O=C(O)/C=C/c1ccc(O)c(O)c1` gave an MRT of 0.69 h (HPLC; Wistar rat; oral).
The MRT(0-inf) of `CCc1nc(C(N)=O)c(Nc2ccc(N3CCC(N4CCN(C)CC4)CC3)c(OC)c2)nc1NC1CCOCC1` is reported as 21.8 h (male Sprague-Dawley rat; oral, 10 mg/kg).
For `C#Cc1cccc(Nc2ncnc3cc(OCCOC)c(OCCOC)cc23)c1`, the MRT(0-inf) was 5.1 h (male Sprague-Dawley rat; oral, 12 mg/kg, single dose).
The MRT(0-inf) of `CCc1cc(OC)c2nccc(N3CCc4c(cc(Cn5ccnc5)cc4-c4cn(C)nc4C(F)(F)F)C3=O)c2c1` is reported as 2.7 h (male Sprague-Dawley rat; oral, 50 mg/kg).
`Oc1c(Br)cc(Cl)c2cccnc12` has an MRT of 12.5 h (Sprague-Dawley rat; intravenous, 2 mg/kg).
